The series in a line: Toxicity liver stage against HepG2, at 10uM. Particulars: human, HepG2-A16-CD81EGFP cells; read-out: INHIBITION
It counts as cell-based. More on the design: test concentration 10 uM, cell line HepG2-A16-CD81EGFP. The method in brief:
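Uninfected HepG2-A16-CD81EGFP cells, 3 × 10^3 per well, 1536-well, plated on prespotted compound at 10 μM final, parasite-free screening media added to match infected plates; puromycin 10 μM positive, DMSO 0.5% negative; run in parallel with 48 h PbLuc assay at 37 °C, 5% CO2; viability by CellTiter-Glo luminescence, normalized to controls.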

Structures are written as SMILES.

As to `O=C(Nc1ccccc1C(=O)NCCN1CCOCC1)c1ccco1`, the cytotoxicity at 10 µM was -0.972%.

With `CCCC(NC(=O)c1ccc(OC)cc1F)c1nnn[nH]1` (configuration not stated), the cytotoxicity at 10 µM was -7.61%.

Regarding `CCOCC(O)CN1CCN(C(=O)CC(C)(C)C)CC1` (configuration not stated), the cytotoxicity at 10 µM is -5.95%.

Turning to `COc1ccc(CNCc2ccnc(N3CCCC3)c2)c(OC)c1`, the cytotoxicity at 10 µM came out at 3.45%.

`Cc1cnn(C2CN(Cc3nnc(Cc4ccccc4)o3)C2)c1`: the cytotoxicity at 10 µM came to 4.4%.

For `Nc1ncc(C(=O)N2CCN(c3nccs3)CC2)cc1Cl`, the cytotoxicity at 10 µM was -3.78%.

With `CN(CC(O)C(F)(F)F)C(=O)Nc1cccc(N2CCCC2)c1` (configuration not stated), the cytotoxicity at 10 µM turned out to be 5.48%.

Turning to `c1ccc(CN2CCCC(c3nccnc3-n3ccnc3)C2)cc1` (configuration not stated), the cytotoxicity at 10 µM is -4.56%.

Turning to `COc1cc(Br)c(CNC(C)c2nnc3n2CCC3)cc1OC` (configuration not stated), the cytotoxicity at 10 µM is -43.2%.

Take `CN1CCN(CCO)C(=O)C12CCN(c1nccs1)CC2`: the cytotoxicity at 10 µM was 3.88%.

Turning to `Fc1ccc(OCCNC2CCN(Cc3ccccn3)CC2)c(F)c1`, the cytotoxicity at 10 µM is -3.26%.

On to `CC(C(=O)Nc1ccccc1Sc1ccccc1)S(C)(=O)=O` (configuration not stated), for which the cytotoxicity at 10 µM was -1.7%.

For the compound `CN(C)C(=O)CN1C[C@H]2CC[C@@H](C1)N(Cc1ccccc1OCCO)C2`, the cytotoxicity at 10 µM was 8.79%.

Regarding `CN(C)C(=O)N1CCN(C(=O)Nc2nc(-c3ccccc3)ns2)CC1`, the cytotoxicity at 10 µM was -136%.

In the case of `CCc1ncc(CN2CCCN(CC3CC3)C(C(C)C)C2)cn1` (configuration not stated), the cytotoxicity at 10 µM is -6.03%.

For the compound `Cc1nccc(-c2ccccc2)c1C(=O)N1CC[C@](C)(O)[C@H](C)C1`, the cytotoxicity at 10 µM was 3.41%.

Take `CN(C)c1cc(CNC(=O)c2ccc(=O)[nH]n2)ccn1`: the cytotoxicity at 10 µM came out at 0.962%.

With `O=C(NC[C@H]1OC[C@@H]2CCN(Cc3ccco3)C[C@@H]21)c1ccsc1`, the cytotoxicity at 10 µM was -18.3%.

In the case of `Cc1noc(C)c1S(=O)(=O)N1CCC(n2cccn2)CC1`, the cytotoxicity at 10 µM was determined as 2.63%.

Take `COc1ccc(CCC(=O)Nc2ccc3ncn(C)c(=O)c3c2)cc1`: the cytotoxicity at 10 µM is 6.44%.

In the case of `O=C(NCc1ccncc1)N1CCSCC1c1ccc(Cl)cc1` (configuration not stated), the cytotoxicity at 10 µM stood at 1.6%.

Consider `COc1ccc(Nc2ccc(C#N)cn2)cc1N1CCCC1=O`, for which the cytotoxicity at 10 µM stood at 10.1%.

Regarding `O=C(NCc1cccc2cccnc12)N1CCC(n2cncn2)CC1`, the cytotoxicity at 10 µM is 0.722%.

On to `CCc1nnc(NC(=O)c2c3c(nn2C2CCS(=O)(=O)C2)CCC3)s1` (configuration not stated), for which the cytotoxicity at 10 µM was -4.28%.

In the case of `Cc1cnn(CC2CN(Cc3nnc(C(C)C)o3)CCO2)c1` (configuration not stated), the cytotoxicity at 10 µM was -2.55%.

Regarding `Cn1c(=O)ccn(CC(=O)Nc2cccnc2)c1=O`, the cytotoxicity at 10 µM was -1.58%.

Regarding `O=S1(=O)CCCN1Cc1coc(-c2ccc(C(F)(F)F)cc2)n1`, the cytotoxicity at 10 µM is -2.04%.

Take `Cc1nn(C)c(N(C)C)c1CNCc1nnc2n1CCCCC2`: the cytotoxicity at 10 µM is -5.68%.

Regarding `CC(C)[C@@H]1CN(S(=O)(=O)Cc2ccccc2)C[C@H]1C(=O)O`, the cytotoxicity at 10 µM is -1.05%.

As to `CCOc1ccc(N(CCC#N)C(=O)c2ccc(SC)nc2)cc1`, the cytotoxicity at 10 µM amounted to 5.93%.

In the case of `CCC(C)N(Cc1ccsc1)C(=O)c1ccc(CO)cc1` (configuration not stated), the cytotoxicity at 10 µM was determined as 4.26%.

Take `O=C(Nc1cccnc1)[C@H]1CO[C@H]2CCNC[C@H]2C1`: the cytotoxicity at 10 µM turned out to be 9.24%.

On to `FC(F)(F)c1nc(C2CCNCC2)no1`, for which the cytotoxicity at 10 µM turned out to be 5.88%.

Take `CN(C)CCN1C(=O)CCCC12CCCN(C(=O)c1ccncc1)C2` (configuration not stated): the cytotoxicity at 10 µM is -1.31%.

In the case of `Cc1ccc(CNCc2nccn2C)c(OC(C)(C)C)c1`, the cytotoxicity at 10 µM is -2.58%.

`Cc1ncc(CN2CCCC(c3cc(C(N)=O)[nH]n3)C2)s1` (configuration not stated): the cytotoxicity at 10 µM was -27.7%.

For the compound `CC1=C(C(N)=O)C(c2cn(C)nc2C)N2C(=O)CSC2=N1` (configuration not stated), the cytotoxicity at 10 µM is 4.43%.

As for `CN(C)C(=O)N1CCC(c2nc3ccc(-c4ccccc4)cn3n2)CC1`, the cytotoxicity at 10 µM is 5.9%.

For `CN1CCC(Oc2ccc(NC(=O)c3cccc(Cl)c3)cc2)CC1`, the cytotoxicity at 10 µM is -8.45%.

On to `CC(C)NC(=O)N1CCC[C@H]1C(=O)NCCCc1cccc(F)c1`, for which the cytotoxicity at 10 µM turned out to be 4.27%.

For `c1cncc(CN2CCCn3nnc(COCC4CC4)c3C2)c1`, the cytotoxicity at 10 µM was -110%.

`CNS(=O)(=O)c1cccc(CNC(=O)c2cc(C)no2)c1`: the cytotoxicity at 10 µM is -10.3%.

In the case of `Cc1cc(C)nc(-n2nc(C)c3c2NC(=O)CSC3c2cnn(C)c2)n1` (configuration not stated), the cytotoxicity at 10 µM is -36.5%.

In the case of `CC(C)N(C)Cc1noc2c1CN(C(=O)c1ccsc1)CC2`, the cytotoxicity at 10 µM was 4.89%.

Consider `Cc1cc(C(=O)N2CCNC(=O)C2)c(C)n1Cc1ccccn1`, for which the cytotoxicity at 10 µM was -2.33%.

Regarding `Cc1nn(C)c(Cl)c1C1CCCN1C(=O)c1cc(C2CC2)on1` (configuration not stated), the cytotoxicity at 10 µM was -13.3%.

For the compound `Cc1ccc(C(=O)N2CC[C@H]3O[C@@H](c4noc(C)n4)C[C@H]3C2)o1`, the cytotoxicity at 10 µM was found to be 1.92%.

`Fc1ccccc1OCCN1CCCCC1Cn1cncn1` (configuration not stated): the cytotoxicity at 10 µM is -18.9%.

As to `Cn1c(NC(=O)CNC(=O)C2CC2)nc2cc(Cl)ccc21`, the cytotoxicity at 10 µM stood at 3.66%.

As for `CC(=O)N1[C@H](Cn2cncn2)C[C@@H]2CN(S(C)(=O)=O)CC[C@@H]21`, the cytotoxicity at 10 µM was -10.9%.

On to `CC(C)NC(=O)NCCn1nc(C(F)(F)F)n(C)c1=O`, for which the cytotoxicity at 10 µM is -0.173%.

On to `COc1ncccc1CNC(=O)c1cc(F)cc(Br)c1`, for which the cytotoxicity at 10 µM was -0.872%.

Regarding `Cc1nnc(CCNC(=O)C(c2ccc(F)cc2)N(C)C)[nH]1` (configuration not stated), the cytotoxicity at 10 µM is -5.96%.

With `Cc1cccc(CN2CCc3onc(Cn4cccc4)c3C2)n1`, the cytotoxicity at 10 µM came to 7.81%.

Regarding `Cc1ccccc1-c1cc(CC2(C(=O)O)CCOCC2)on1`, the cytotoxicity at 10 µM was -14.1%.

`Cc1ccc(C2COCCN2C(=O)c2ccc(F)c(F)c2)o1` (configuration not stated): the cytotoxicity at 10 µM came to 4.96%.

Regarding `Cc1[nH]nc2ncc(C(=O)N3CCN(CC(C)O)CC3)cc12` (configuration not stated), the cytotoxicity at 10 µM is -1.73%.

Regarding `COCC1CN(C(=O)c2cccs2)Cc2nccn2C1` (configuration not stated), the cytotoxicity at 10 µM is -104%.

On to `N#CC1C(=O)Nc2c(cnn2C2CCCC2)C12CCCCC2` (configuration not stated), for which the cytotoxicity at 10 µM is 8.46%.

In the case of `O=c1[nH][nH]cc1-c1ccnc(NCCCN2CCOCC2)n1`, the cytotoxicity at 10 µM was 3.27%.

With `c1coc(CN2CCO[C@H]3[C@H](OCC4CCCC4)CC[C@@H]32)c1`, the cytotoxicity at 10 µM came out at 19.7%.

As to `Cc1cc(C(=O)N2CCC3(CC(=O)NC3=O)C2)c(-c2ccccc2)o1` (configuration not stated), the cytotoxicity at 10 µM is -3.15%.

Take `CN(CC1CC1)c1ccc2ccc(C(=O)NC3CCCCC3)cn12`: the cytotoxicity at 10 µM is -0.567%.

With `CC1(C)CC(=O)c2cnc3nc(N4CCCCC4)nc(O)c3c2C1`, the cytotoxicity at 10 µM is -0.0124%.

As to `COCCN1CCCC1Cn1nc(C)cc1C` (configuration not stated), the cytotoxicity at 10 µM is 1.31%.

As to `Fc1ccc(-c2cnc(C3CCNCC3)cn2)cc1`, the cytotoxicity at 10 µM was -7.14%.

For the compound `CN(C(=O)COc1ccc(F)cc1)[C@@H]1CS(=O)(=O)C[C@H]1O`, the cytotoxicity at 10 µM was -2.62%.

As to `Cc1cc(Cl)c(C)c(S(=O)(=O)N2CCN(Cc3ccncc3)CC2)c1Cl`, the cytotoxicity at 10 µM was found to be 1.76%.

With `CCOC(=O)c1c(NC(=O)C2CCN(C(C)=O)CC2)sc(C)c1CC`, the cytotoxicity at 10 µM was found to be 10.9%.

Take `CCNc1ncc(C(=O)N(C)CCc2nc3cc(Cl)ccc3[nH]2)cn1`: the cytotoxicity at 10 µM was -45.8%.

As to `CNc1ncccc1C(=O)N1CCC2(CCN(C)C2)CC1`, the cytotoxicity at 10 µM is 0.521%.

For `COC(=O)CN1CCCn2nc(CCC(=O)N3CCCC3)cc2C1`, the cytotoxicity at 10 µM is -204%.

As to `Cc1cccc(C(=O)NCCCN2CCN(c3ccccc3)CC2)c1`, the cytotoxicity at 10 µM came to 7.67%.

Turning to `CCn1c(CN2CCC(O)(C(=O)OC)CC2)nc2c(F)cccc21`, the cytotoxicity at 10 µM was -9.73%.

Consider `CN1CCCN(C(C(=O)O)c2ccc3c(c2)OCO3)CC1` (configuration not stated), for which the cytotoxicity at 10 µM was determined as 1.83%.

As to `COc1ccccc1Oc1ncccc1CNC(=O)C1(C)CCCNC1` (configuration not stated), the cytotoxicity at 10 µM is -2.56%.

As for `Cc1nsc(NC(=O)N2CCCCC2CCO)n1` (configuration not stated), the cytotoxicity at 10 µM was -45.7%.

On to `O=C(NCCn1ccnc1)NCC(c1ccco1)N1CCCC1` (configuration not stated), for which the cytotoxicity at 10 µM worked out at 2.01%.

Consider `CCCn1nc2c(cc1=O)CN(Cc1nc(-c3ccoc3)no1)CC2`, for which the cytotoxicity at 10 µM was found to be 8.64%.

For the compound `O=C(NCCNc1ncccn1)c1ccc(Br)cc1`, the cytotoxicity at 10 µM was -0.628%.

Turning to `Cc1ccc(C(NC(=O)CCCN2CCCCC2)C(=O)O)cc1` (configuration not stated), the cytotoxicity at 10 µM was 2.87%.

For the compound `CS(=O)(=O)N1CCC(Nc2ccc(C#N)c(C(F)(F)F)c2)CC1`, the cytotoxicity at 10 µM was determined as 6.85%.

For the compound `O=S(=O)(Cc1ccccc1F)NC(CO)c1ccco1` (configuration not stated), the cytotoxicity at 10 µM turned out to be 6.6%.

With `Cc1c(CCC(=O)Nc2ccc(Cl)cn2)cnn1C`, the cytotoxicity at 10 µM is 0.678%.

Consider `CC(C)c1ocnc1C(=O)Nc1cccc(Cn2ccccc2=O)c1`, for which the cytotoxicity at 10 µM came to 8.15%.

For the compound `Cc1cc(C(=O)N2CC(O)CO2)c2ccc(C)c(C)c2n1` (configuration not stated), the cytotoxicity at 10 µM stood at 11.3%.

For `CC(C)C(O)CNC(=O)CCCc1ccccn1` (configuration not stated), the cytotoxicity at 10 µM was found to be 0.665%.

Turning to `CCc1nc(C(=O)N2CCN(CC)CC2)nn1-c1ccccc1Cl`, the cytotoxicity at 10 µM was 2.79%.

Turning to `Cc1cccnc1NC(=O)NCc1cccnc1OC(C)C`, the cytotoxicity at 10 µM is -8.75%.

Turning to `COc1ccc(CNCCc2cc(F)cc3c2OCOC3)cc1OC`, the cytotoxicity at 10 µM is -6.9%.

Regarding `Cc1cc(-n2cncn2)ccc1C(=O)Nc1ccc(N2CCCC2)cn1`, the cytotoxicity at 10 µM came out at 7.26%.

As for `COc1cc(C(C)NCc2ncccc2C)ccc1SC(F)F` (configuration not stated), the cytotoxicity at 10 µM was -8.47%.

Regarding `CC(C)=CCCC(C)CN1CCC(n2cc(C(=O)NCCO)nn2)CC1` (configuration not stated), the cytotoxicity at 10 µM is 0.232%.

Consider `CC1CN(CC(=O)NCc2ccccn2)CCN1Cc1nccn1C` (configuration not stated), for which the cytotoxicity at 10 µM is -4.07%.

On to `CN(C)CCNC(=O)c1sccc1N(C)S(=O)(=O)c1ccc(Cl)cc1`, for which the cytotoxicity at 10 µM stood at 2.38%.

As for `O=C(Nc1ccc(Cl)cn1)c1cncc(C2CCNCC2)n1`, the cytotoxicity at 10 µM is -13.5%.

With `Cc1ccc(S(=O)(=O)N2CCc3ccc(F)cc32)cc1C(=O)O`, the cytotoxicity at 10 µM was -19.4%.

Source of the values: ChEMBL document CHEMBL4513216, “Probing the Open Global Health Chemical Diversity Library for Multistage-Active Starting Points for Next-Generation Antimalarials” (ACS Infect Dis, 2020).
